According to ChEMBL document CHEMBL4190262, “Tuning of β-glucosidase and α-galactosidase inhibition by generation and in situ screening of a library of pyrrolidine-triazole hybrid molecules” (Eur J Med Chem, 2017):
Calls of active or inactive are those of the source. The rule behind the calls is not given here.

Columns and labels:
[1] = molecular target: Beta-galactosidase (Escherichia coli) (UniProt Q8VNN2); test: Inhibition of Escherichia coli beta-galactosidase at 1 mM using p-nitrophenyl glycopyranoside preincubated for 5 mins followed by substrate addition measured after 20 mins by visible absorption spectroscopic method relative to control
Beta-galactosidase (Escherichia coli), sequence (Q8VNN2 whole entry, looked up): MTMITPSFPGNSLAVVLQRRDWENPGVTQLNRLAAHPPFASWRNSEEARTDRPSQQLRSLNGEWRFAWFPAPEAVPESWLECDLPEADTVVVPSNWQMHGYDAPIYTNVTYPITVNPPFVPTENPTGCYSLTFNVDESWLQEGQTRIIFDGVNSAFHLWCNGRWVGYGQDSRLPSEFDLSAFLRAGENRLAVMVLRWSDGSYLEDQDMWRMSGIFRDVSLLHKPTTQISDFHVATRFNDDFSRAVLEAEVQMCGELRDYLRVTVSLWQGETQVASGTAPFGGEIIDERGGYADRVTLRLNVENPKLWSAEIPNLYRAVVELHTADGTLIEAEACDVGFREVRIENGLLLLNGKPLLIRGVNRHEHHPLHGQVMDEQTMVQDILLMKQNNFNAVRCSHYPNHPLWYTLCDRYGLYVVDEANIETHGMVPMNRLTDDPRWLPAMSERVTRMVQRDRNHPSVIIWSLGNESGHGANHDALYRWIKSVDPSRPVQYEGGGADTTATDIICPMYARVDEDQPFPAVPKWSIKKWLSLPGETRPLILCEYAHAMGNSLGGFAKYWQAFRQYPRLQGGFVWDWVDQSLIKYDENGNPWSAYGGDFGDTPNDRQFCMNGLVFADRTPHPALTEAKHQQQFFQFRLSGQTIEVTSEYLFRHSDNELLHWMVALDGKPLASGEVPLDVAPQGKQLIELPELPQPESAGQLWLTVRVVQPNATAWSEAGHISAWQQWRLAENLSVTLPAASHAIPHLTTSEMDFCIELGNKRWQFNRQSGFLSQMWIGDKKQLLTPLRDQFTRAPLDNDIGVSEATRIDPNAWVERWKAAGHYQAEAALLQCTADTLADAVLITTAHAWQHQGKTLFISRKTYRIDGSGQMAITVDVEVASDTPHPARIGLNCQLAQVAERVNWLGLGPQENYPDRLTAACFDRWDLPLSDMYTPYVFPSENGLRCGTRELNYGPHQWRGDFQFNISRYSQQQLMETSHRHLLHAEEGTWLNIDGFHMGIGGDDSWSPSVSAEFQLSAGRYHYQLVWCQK
Summary of the method: (§1)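 Test compound at 1 mM in well. Mix: 0.01–0.5 units/mL enzyme plus 10 mM p-nitrophenyl glycopyranoside (aqueous solution), buffered to the enzyme's optimal pH. Enzyme and inhibitor preincubated 5 min at rt. Substrate then added and incubated 20 min at 37 °C. Stopped with sodium borate (pH 9.8). p-Nitrophenolate read at 405 nm. Duplicates averaged.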

[2] = organism: Bos taurus; test: Inhibition of bovine kidney alpha-L-fucosidase at 1 mM using p-nitrophenyl glycopyranoside preincubated for 5 mins followed by substrate addition measured after 20 mins by visible absorption spectroscopic method relative to control; summary of the method: as §1
[3] = Inhibition of bovine kidney alpha-L-fucosidase using p-nitrophenyl glycopyranoside preincubated for 5 mins followed by substrate addition measured after 20 mins by visible absorption spectroscopic method; design: species or system Bos taurus
[4] = molecular target: Alpha-galactosidase (Coffea arabica) (UniProt Q42656); test: Inhibition of coffee beans alpha-galactosidase at 1 mM using p-nitrophenyl glycopyranoside preincubated for 5 mins followed by substrate addition measured after 20 mins by visible absorption spectroscopic method relative to control; summary of the method: as §1
Alpha-galactosidase (Coffea arabica), sequence (Q42656 16-378 limits assumed): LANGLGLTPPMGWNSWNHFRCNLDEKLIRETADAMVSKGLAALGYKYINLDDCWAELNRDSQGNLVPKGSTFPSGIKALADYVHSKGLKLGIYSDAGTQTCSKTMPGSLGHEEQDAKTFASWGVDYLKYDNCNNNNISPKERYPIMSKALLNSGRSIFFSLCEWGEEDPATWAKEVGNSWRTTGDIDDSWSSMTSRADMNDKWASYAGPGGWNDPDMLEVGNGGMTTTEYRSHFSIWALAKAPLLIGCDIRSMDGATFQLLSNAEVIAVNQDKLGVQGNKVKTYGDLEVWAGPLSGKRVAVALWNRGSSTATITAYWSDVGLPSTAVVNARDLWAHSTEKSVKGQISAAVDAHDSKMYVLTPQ

[5] = molecular target: T1, Beta-galactosidase (Aspergillus oryzae) (UniProt B7VU80); test: Inhibition of Aspergillus oryzae beta-galactosidase at 1 mM using p-nitrophenyl glycopyranoside preincubated for 5 mins followed by substrate addition measured after 20 mins by visible absorption spectroscopic method relative to control; summary of the method: as §1
T1 sequence (whole entry): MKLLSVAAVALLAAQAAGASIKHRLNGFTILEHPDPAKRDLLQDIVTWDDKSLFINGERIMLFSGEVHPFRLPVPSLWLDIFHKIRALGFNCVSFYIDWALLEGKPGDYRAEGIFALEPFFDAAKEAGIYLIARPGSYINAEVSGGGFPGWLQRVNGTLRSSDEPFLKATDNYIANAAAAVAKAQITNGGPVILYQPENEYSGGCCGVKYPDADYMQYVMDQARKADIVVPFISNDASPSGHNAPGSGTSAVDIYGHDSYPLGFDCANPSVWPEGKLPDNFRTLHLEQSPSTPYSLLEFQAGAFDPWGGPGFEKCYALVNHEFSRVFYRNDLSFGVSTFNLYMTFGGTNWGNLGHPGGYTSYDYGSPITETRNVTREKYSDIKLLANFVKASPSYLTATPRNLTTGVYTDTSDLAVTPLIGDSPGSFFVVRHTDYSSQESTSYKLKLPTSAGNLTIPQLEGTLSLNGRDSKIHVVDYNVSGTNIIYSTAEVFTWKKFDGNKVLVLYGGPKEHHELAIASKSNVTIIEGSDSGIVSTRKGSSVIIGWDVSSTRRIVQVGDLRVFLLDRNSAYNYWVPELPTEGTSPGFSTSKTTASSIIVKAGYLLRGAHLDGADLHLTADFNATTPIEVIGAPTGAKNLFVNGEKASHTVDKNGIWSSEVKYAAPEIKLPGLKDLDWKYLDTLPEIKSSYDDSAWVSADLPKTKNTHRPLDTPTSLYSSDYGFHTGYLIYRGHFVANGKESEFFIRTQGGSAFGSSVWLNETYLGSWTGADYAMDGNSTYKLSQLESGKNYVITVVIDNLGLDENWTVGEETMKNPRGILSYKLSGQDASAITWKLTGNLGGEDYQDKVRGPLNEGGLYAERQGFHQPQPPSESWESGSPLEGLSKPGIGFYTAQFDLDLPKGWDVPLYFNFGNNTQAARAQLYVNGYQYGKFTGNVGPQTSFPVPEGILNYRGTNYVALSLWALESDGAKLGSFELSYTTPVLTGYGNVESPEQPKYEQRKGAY

[6] = test system: Saccharomyces cerevisiae; test: Inhibition of yeast alpha glucosidase at 1 mM using p-nitrophenyl glycopyranoside preincubated for 5 mins followed by substrate addition measured after 20 mins by visible absorption spectroscopic method relative to control; summary of the method: as §1
[7] = test system: Oryza sativa; test: Inhibition of rice alpha-glucosidase at 1 mM using p-nitrophenyl glycopyranoside preincubated for 5 mins followed by substrate addition measured after 20 mins by visible absorption spectroscopic method relative to control; summary of the method: as §1
[8] = test system: Aspergillus niger; test: Inhibition of Aspergillus niger amyloglucosidase at 1 mM using p-nitrophenyl glycopyranoside preincubated for 5 mins followed by substrate addition measured after 20 mins by visible absorption spectroscopic method relative to control; summary of the method: as §1
[9] = test system: Prunus dulcis; test: Inhibition of almond beta-glucosidase at 1 mM using p-nitrophenyl glycopyranoside preincubated for 5 mins followed by substrate addition measured after 20 mins by visible absorption spectroscopic method relative to control; summary of the method: as §1
[10] = molecular target: T2, Alpha-mannosidase (Canavalia ensiformis) (UniProt C0HJB3); test: Inhibition of jack bean alpha-mannosidase at 1 mM using p-nitrophenyl glycopyranoside preincubated for 5 mins followed by substrate addition measured after 20 mins by visible absorption spectroscopic method relative to control; summary of the method: as §1
T2 sequence (whole entry): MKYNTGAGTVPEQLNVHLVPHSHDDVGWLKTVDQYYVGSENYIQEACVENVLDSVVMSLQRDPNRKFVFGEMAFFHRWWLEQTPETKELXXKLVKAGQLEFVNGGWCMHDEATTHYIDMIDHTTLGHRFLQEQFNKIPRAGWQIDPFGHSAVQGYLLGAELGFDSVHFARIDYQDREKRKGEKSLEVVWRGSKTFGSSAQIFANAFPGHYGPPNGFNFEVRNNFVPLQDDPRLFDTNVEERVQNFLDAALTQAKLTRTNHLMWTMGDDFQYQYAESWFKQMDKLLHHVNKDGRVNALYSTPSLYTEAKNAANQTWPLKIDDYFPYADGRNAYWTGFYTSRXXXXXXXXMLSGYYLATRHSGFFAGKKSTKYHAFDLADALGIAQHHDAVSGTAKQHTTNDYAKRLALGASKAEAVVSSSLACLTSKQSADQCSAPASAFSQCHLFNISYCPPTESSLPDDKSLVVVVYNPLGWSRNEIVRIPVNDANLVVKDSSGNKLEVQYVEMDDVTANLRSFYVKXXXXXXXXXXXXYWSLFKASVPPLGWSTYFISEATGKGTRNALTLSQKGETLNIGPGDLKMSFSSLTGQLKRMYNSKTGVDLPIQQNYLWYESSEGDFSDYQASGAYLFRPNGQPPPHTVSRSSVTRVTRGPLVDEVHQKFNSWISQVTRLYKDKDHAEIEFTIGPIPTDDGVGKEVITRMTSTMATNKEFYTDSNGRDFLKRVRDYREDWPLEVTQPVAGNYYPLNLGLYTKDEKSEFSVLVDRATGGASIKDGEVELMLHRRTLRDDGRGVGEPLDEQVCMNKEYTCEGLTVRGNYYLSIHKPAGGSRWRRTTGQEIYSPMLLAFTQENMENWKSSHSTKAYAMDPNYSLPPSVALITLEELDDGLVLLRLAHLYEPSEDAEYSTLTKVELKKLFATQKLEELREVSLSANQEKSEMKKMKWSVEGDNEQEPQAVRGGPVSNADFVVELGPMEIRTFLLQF

[11] = test system: Cornu aspersum; test: Inhibition of snail beta-mannosidase at 1 mM using p-nitrophenyl glycopyranoside preincubated for 5 mins followed by substrate addition measured after 20 mins by visible absorption spectroscopic method relative to control; summary of the method: as §1
[12] = test system: Canavalia ensiformis; test: Inhibition of jack bean beta-N-acetylglucosaminidase at 1 mM using p-nitrophenyl glycopyranoside preincubated for 5 mins followed by substrate addition measured after 20 mins by visible absorption spectroscopic method relative to control; summary of the method: as §1

With O[C@@H]1[C@H](O)CN[C@@H]1c1cn(Cc2ccccc2)nn1 the inhibition [1] was “inactive”, the inhibition [2] was 84% and the IC50 [3] was 168 µM. The inhibition [4] was “inactive”, the inhibition [5] was “inactive” and the inhibition [6] was “inactive”. For the same compound, the inhibition [7] was “inactive”, the inhibition [8] was “inactive” and the inhibition [9] was “inactive”. The inhibition [10] was “inactive”, the inhibition [11] was “inactive” and the inhibition [12] was “inactive”.
